Results taken from ChEMBL document CHEMBL4477233, “Discovery of novel TAOK2 inhibitor scaffolds from high-throughput screening” (Bioorg Med Chem Lett, 2016).

How the values were obtained:
[1] = target: T1, Mitogen-activated protein kinase kinase kinase 5 (Homo sapiens) (UniProt Q99683); test: Binding affinity to ASK1 (unknown origin) assessed as change in melting temperature at 1 uM by SYPRO orange dye-based DSF analysis
T1 sequence (whole entry): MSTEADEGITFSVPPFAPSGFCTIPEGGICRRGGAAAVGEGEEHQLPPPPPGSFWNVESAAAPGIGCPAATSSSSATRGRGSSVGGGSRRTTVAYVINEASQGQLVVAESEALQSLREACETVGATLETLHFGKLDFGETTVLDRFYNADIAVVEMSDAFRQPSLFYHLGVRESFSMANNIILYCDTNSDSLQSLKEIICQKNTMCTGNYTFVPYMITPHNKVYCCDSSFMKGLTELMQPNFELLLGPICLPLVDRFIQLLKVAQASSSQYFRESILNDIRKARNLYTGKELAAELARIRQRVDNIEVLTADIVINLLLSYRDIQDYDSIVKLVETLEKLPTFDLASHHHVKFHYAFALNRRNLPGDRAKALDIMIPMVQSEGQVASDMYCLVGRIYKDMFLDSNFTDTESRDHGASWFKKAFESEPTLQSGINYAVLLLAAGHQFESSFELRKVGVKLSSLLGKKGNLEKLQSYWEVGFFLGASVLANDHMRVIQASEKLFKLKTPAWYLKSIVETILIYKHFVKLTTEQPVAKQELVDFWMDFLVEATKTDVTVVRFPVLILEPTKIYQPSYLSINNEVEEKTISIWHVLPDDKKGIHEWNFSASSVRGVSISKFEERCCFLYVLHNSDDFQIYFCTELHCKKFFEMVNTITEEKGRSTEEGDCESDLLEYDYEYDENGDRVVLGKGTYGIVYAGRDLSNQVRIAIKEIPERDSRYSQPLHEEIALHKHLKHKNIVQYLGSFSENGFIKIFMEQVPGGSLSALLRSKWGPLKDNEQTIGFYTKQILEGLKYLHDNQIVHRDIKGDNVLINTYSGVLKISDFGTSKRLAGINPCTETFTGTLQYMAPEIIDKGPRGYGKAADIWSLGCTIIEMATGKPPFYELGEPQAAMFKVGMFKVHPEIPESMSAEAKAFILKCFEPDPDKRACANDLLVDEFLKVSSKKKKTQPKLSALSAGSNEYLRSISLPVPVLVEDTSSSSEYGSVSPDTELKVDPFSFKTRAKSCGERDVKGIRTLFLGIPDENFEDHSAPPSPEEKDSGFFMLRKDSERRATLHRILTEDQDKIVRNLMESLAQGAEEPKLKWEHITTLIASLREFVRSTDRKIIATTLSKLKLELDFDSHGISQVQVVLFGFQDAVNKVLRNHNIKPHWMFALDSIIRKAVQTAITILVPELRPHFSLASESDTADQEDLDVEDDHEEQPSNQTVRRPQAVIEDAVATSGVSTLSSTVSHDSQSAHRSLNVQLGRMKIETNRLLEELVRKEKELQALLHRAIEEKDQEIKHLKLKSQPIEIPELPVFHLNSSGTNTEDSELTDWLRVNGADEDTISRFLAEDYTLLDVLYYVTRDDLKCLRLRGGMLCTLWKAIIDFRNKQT
How it was run: (§1)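 Differential scanning fluorimetry: each compound's melting-temperature shift (ΔTm, °C) was measured on the kinase protein. Compounds giving a TAOK2 ΔTm above 0.5 °C were also run against p38 and ASK1. Selectivity (ΔΔTm) was taken as the TAOK2 ΔTm minus the p38 or ASK1 ΔTm.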

[2] = target: T2, Serine/threonine-protein kinase TAO2 (Rattus norvegicus) (UniProt Q9JLS3); test: Binding affinity to rat TAOK2 (1 to 320 residues) expressed in Baculovirus/insect cell expression system assessed as change in melting temperature at 1 uM by SYPRO orange dye-based DSF analysis; how it was run: as §1
T2 sequence (whole entry): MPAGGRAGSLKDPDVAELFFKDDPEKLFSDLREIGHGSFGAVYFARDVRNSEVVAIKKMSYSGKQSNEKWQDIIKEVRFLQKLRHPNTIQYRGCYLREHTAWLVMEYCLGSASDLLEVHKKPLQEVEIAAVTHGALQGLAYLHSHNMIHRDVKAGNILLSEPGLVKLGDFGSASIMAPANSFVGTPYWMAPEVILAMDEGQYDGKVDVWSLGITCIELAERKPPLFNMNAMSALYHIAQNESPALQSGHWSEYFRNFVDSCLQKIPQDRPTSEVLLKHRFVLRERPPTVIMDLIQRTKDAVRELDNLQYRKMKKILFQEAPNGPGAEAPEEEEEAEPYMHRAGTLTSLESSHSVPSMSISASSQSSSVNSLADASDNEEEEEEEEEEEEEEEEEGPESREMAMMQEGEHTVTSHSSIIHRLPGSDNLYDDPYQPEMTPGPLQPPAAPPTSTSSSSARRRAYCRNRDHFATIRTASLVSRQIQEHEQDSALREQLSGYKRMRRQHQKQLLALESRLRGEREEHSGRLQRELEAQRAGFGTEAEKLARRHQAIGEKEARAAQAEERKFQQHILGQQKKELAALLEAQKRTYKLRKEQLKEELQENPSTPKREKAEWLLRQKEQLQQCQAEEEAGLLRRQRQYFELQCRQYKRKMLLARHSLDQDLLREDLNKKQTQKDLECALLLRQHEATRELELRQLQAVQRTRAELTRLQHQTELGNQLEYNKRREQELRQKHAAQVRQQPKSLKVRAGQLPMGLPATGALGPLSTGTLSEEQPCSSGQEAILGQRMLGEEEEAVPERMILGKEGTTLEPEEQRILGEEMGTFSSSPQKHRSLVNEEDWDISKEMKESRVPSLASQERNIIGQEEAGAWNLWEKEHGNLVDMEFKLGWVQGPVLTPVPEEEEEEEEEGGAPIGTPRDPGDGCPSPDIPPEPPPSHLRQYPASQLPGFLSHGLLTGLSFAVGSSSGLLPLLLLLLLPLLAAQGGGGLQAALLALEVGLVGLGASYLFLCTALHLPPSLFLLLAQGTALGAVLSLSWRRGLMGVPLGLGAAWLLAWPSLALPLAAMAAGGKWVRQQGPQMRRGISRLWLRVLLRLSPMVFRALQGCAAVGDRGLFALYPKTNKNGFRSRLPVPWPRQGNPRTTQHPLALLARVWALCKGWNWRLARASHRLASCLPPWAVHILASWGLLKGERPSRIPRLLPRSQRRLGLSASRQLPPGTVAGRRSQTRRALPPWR

ΔTm [1] | ΔTm [2] | SMILES
1.2 °C | 1.6 °C | Cc1ccc(NCCCC(=O)N/N=C/c2cc(Br)cc(Br)c2O)cc1
1.2 °C | 1.6 °C | O=C(NCC1COc2ccccc2O1)c1ccc(NC(=O)c2ccco2)cc1 (stereo unspecified)
1.2 °C | 1.3 °C | CS(=O)(=O)c1ccc2nc(NC(=O)CCCOc3ccc(Cl)cc3)sc2c1

The remaining lines, values behind:

SMILES | ΔTm [1] | ΔTm [2]
CCC(=O)Nc1nc(C)c(-c2csc(Nc3cc(OC)ccc3OC)n2)s1 | 2.7 °C | 3 °C
CCOCCCn1c(=S)[nH]c2cc(C(=O)NCC3COc4ccccc4O3)ccc2c1=O (stereo unspecified) | 2.1 °C | 2 °C
Cc1ccc(C(=O)CSc2nnc(-c3ccncc3)[nH]2)c(C)c1 | 0.4 °C | 0.7 °C
c1cc2[nH]c3c(c2c2nonc12)CCCC3 | 0 °C | 1.2 °C
O=C(O)c1cc(-c2ccc(-c3ccccc3[N+](=O)[O-])o2)nc2ccc3ccccc3c12 | 1.7 °C | 2.2 °C
